Reference: ChEMBL document CHEMBL2375313, “Synthesis, in vitro antitumor evaluation and DNA-binding study of novel tetrahydroquinolines and some derived tricyclic and tetracyclic ring systems” (Eur J Med Chem, 2013)
Values after ≈ are worked out from the molar mass of the structure shown. Active and inactive are the calls of the source. The calls are words filed in the database; no cut-off is given here.

Experiments:
HOP-92 = assay: Cytotoxicity against human HOP92 cells assessed as growth inhibition at 10 uM after 48 hrs by sulphorhodamine B assay; assay type: functional; settings: HOP-92, 48 h, read-out: GI
Procedure, shortened: (§1)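 NCI-60 one-dose screen per the NCI Drug Evaluation Branch protocol. Cells given a single 10 µM concentration with 48 h continuous exposure. Growth estimated by sulphorhodamine B protein assay. Result expressed as percentage growth inhibition relative to untreated growth.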

NCI-H23 = assay: Cytotoxicity against human NCI-H23 cells assessed as growth inhibition at 10 uM after 48 hrs by sulphorhodamine B assay; assay type: functional; settings: NCI-H23, 48 h, read-out: GI; procedure, shortened: as §1
[1] = Cytotoxicity against human EKVX cells assessed as growth inhibition at 10 uM after 48 hrs by sulphorhodamine B assay; assay type: functional; settings: read-out: GI; procedure, shortened: as §1
A549 = assay: Cytotoxicity against human A549 cells assessed as growth inhibition at 10 uM after 48 hrs by sulphorhodamine B assay; assay type: functional; settings: A549, 48 h, read-out: GI; procedure, shortened: as §1
[2] = Displacement of methyl green from DNA (unknown origin) after 24 hrs
Procedure, shortened: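 DNA-methyl green complex was stirred in 0.05 M Tris-HCl pH 7.5 with 7.5 mmol MgSO4 at 37 °C for 24 h. Compound was dried down from EtOH in tubes and the DNA-methyl green solution added. A630 was read initially and after 24 h dark incubation at room temperature, corrected and normalized to untreated complex. IC50 is the concentration giving a 50% absorbance decrease; mean ± SD, n = 6.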

[3] = Binding affinity to DNA (unknown origin) at 5 mg/mL by RP-TLC plate analysis
Procedure, shortened: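 Reversed-phase C18 TLC plates pre-developed in methanol/water 8:2. Compound spotted at origin (5 mg/mL in methanol), then DNA (1 mg/mL in water/methanol 8:2) applied at the same spot. Plates developed in the same eluent; DNA located by anisaldehyde spray (blue). Ethidium bromide as positive control.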

NCI/ADR-RES = assay: Cytotoxicity against human NCI/ADR-RES cells assessed as growth inhibition at 10 uM after 48 hrs by sulphorhodamine B assay; assay type: functional; settings: read-out: GI; procedure, shortened: as §1
SNB-75 = assay: Cytotoxicity against human SNB75 cells assessed as growth inhibition at 10 uM after 48 hrs by sulphorhodamine B assay; assay type: functional; settings: SNB-75, 48 h, read-out: GI; procedure, shortened: as §1
U-251 = assay: Cytotoxicity against human U251 cells assessed as growth inhibition at 10 uM after 48 hrs by sulphorhodamine B assay; assay type: functional; settings: U-251, 48 h, read-out: GI; procedure, shortened: as §1
SNB-19 = assay: Cytotoxicity against human SNB19 cells assessed as growth inhibition at 10 uM after 48 hrs by sulphorhodamine B assay; assay type: functional; settings: SNB-19, 48 h, read-out: GI; procedure, shortened: as §1
SF-295 = assay: Cytotoxicity against human SF295 cells assessed as growth inhibition at 10 uM after 48 hrs by sulphorhodamine B assay; assay type: functional; settings: SF-295, 48 h, read-out: GI; procedure, shortened: as §1
DU-145 = assay: Cytotoxicity against human DU145 cells assessed as growth inhibition at 10 uM after 48 hrs by sulphorhodamine B assay; assay type: functional; settings: DU-145, 48 h, read-out: GI; procedure, shortened: as §1
SF-268 = assay: Cytotoxicity against human SF268 cells assessed as growth inhibition at 10 uM after 48 hrs by sulphorhodamine B assay; assay type: functional; settings: SF-268, 48 h, read-out: GI; procedure, shortened: as §1
PC-3 = assay: Cytotoxicity against human PC3 cells assessed as growth inhibition at 10 uM after 48 hrs by sulphorhodamine B assay; assay type: functional; settings: PC-3, 48 h, read-out: GI; procedure, shortened: as §1
UACC-62 = assay: Cytotoxicity against human UACC62 cells assessed as growth inhibition at 10 uM after 48 hrs by sulphorhodamine B assay; assay type: functional; settings: UACC-62, 48 h, read-out: GI; procedure, shortened: as §1
SK-MEL-2 = assay: Cytotoxicity against human SK-MEL-2 cells assessed as growth inhibition at 10 uM after 48 hrs by sulphorhodamine B assay; assay type: functional; settings: SK-MEL-2, 48 h, read-out: GI; procedure, shortened: as §1
SK-MEL-5 = assay: Cytotoxicity against human SK-MEL-5 cells assessed as growth inhibition at 10 uM after 48 hrs by sulphorhodamine B assay; assay type: functional; settings: SK-MEL-5, 48 h, read-out: GI; procedure, shortened: as §1
M14 = assay: Cytotoxicity against human M14 cells assessed as growth inhibition at 10 uM after 48 hrs by sulphorhodamine B assay; assay type: functional; settings: M14, 48 h, read-out: GI; procedure, shortened: as §1
LOX IMVI = assay: Cytotoxicity against human LOXIMVI cells assessed as growth inhibition at 10 uM after 48 hrs by sulphorhodamine B assay; assay type: functional; settings: read-out: GI; procedure, shortened: as §1
UO-31 = assay: Cytotoxicity against human UO31 cells assessed as growth inhibition at 10 uM after 48 hrs by sulphorhodamine B assay; assay type: functional; settings: UO-31, 48 h, read-out: GI; procedure, shortened: as §1
CAKI-1 = assay: Cytotoxicity against human Caki1 cells assessed as growth inhibition at 10 uM after 48 hrs by sulphorhodamine B assay; assay type: functional; settings: CAKI-1, 48 h, read-out: GI; procedure, shortened: as §1
RXF 393 = assay: Cytotoxicity against human RXF393 cells assessed as growth inhibition at 10 uM after 48 hrs by sulphorhodamine B assay; assay type: functional; settings: RXF 393, 48 h, read-out: GI; procedure, shortened: as §1
ACHN = assay: Cytotoxicity against human ACHN cells assessed as growth inhibition at 10 uM after 48 hrs by sulphorhodamine B assay; assay type: functional; settings: read-out: GI; procedure, shortened: as §1
SR = assay: Cytotoxicity against human SR cells assessed as growth inhibition at 10 uM after 48 hrs by sulphorhodamine B assay; assay type: functional; settings: read-out: GI; procedure, shortened: as §1
A498 = assay: Cytotoxicity against human A498 cells assessed as growth inhibition at 10 uM after 48 hrs by sulphorhodamine B assay; assay type: functional; settings: A498, 48 h, read-out: GI; procedure, shortened: as §1
RPMI-8226 = assay: Cytotoxicity against human RPMI8226 cells assessed as growth inhibition at 10 uM after 48 hrs by sulphorhodamine B assay; assay type: functional; settings: RPMI-8226, 48 h, read-out: GI; procedure, shortened: as §1
MOLT-4 = assay: Cytotoxicity against human MOLT4 cells assessed as growth inhibition at 10 uM after 48 hrs by sulphorhodamine B assay; assay type: functional; settings: MOLT-4, 48 h, read-out: GI; procedure, shortened: as §1
K562 = assay: Cytotoxicity against human K562 cells assessed as growth inhibition at 10 uM after 48 hrs by sulphorhodamine B assay; assay type: functional; settings: K562, 48 h, read-out: GI; procedure, shortened: as §1
HL-60(TB) = assay: Cytotoxicity against human HL-60(TB) cells assessed as growth inhibition at 10 uM after 48 hrs by sulphorhodamine B assay; assay type: functional; settings: HL-60, 48 h, read-out: GI
Procedure, shortened: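 NCI-60 one-dose primary screen run to the Drug Evaluation Branch protocol. Cells are exposed to a single 10 µM concentration for 48 h continuously, and growth is read by SRB protein assay. Data are reported as percent growth of treated cells, expressed as % growth inhibition.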

SK-OV-3 = assay: Cytotoxicity against human SKOV3 cells assessed as growth inhibition at 10 uM after 48 hrs by sulphorhodamine B assay; assay type: functional; settings: SK-OV-3, 48 h, read-out: GI; procedure, shortened: as §1
CCRF-CEM = assay: Cytotoxicity against human CCRF-CEM cells assessed as growth inhibition at 10 uM after 48 hrs by sulphorhodamine B assay; assay type: functional; settings: read-out: GI; procedure, shortened: as §1
OVCAR-5 = assay: Cytotoxicity against human OVCAR5 cells assessed as growth inhibition at 10 uM after 48 hrs by sulphorhodamine B assay; assay type: functional; settings: OVCAR-5, 48 h, read-out: GI; procedure, shortened: as §1
OVCAR-4 = assay: Cytotoxicity against human OVCAR4 cells assessed as growth inhibition at 10 uM after 48 hrs by sulphorhodamine B assay; assay type: functional; settings: OVCAR-4, 48 h, read-out: GI; procedure, shortened: as §1
IGROV-1 = assay: Cytotoxicity against human IGROV1 cells assessed as growth inhibition at 10 uM after 48 hrs by sulphorhodamine B assay; assay type: functional; settings: IGROV-1, 48 h, read-out: GI; procedure, shortened: as §1
T47D = assay: Cytotoxicity against human T47D cells assessed as growth inhibition at 10 uM after 48 hrs by sulphorhodamine B assay; assay type: functional; settings: read-out: GI; procedure, shortened: as §1
Hs-578T = assay: Cytotoxicity against human Hs578T cells assessed as growth inhibition at 10 uM after 48 hrs by sulphorhodamine B assay; assay type: functional; settings: read-out: GI; procedure, shortened: as §1
NCI-H522 = assay: Cytotoxicity against human NCI-H522 cells assessed as growth inhibition at 10 uM after 48 hrs by sulphorhodamine B assay; assay type: functional; settings: NCI-H522, 48 h, read-out: GI; procedure, shortened: as §1
HT-29 = assay: Cytotoxicity against human HT-29 cells assessed as growth inhibition at 10 uM after 48 hrs by sulphorhodamine B assay; assay type: functional; settings: HT-29, 48 h, read-out: GI; procedure, shortened: as §1
MCF7 = assay: Cytotoxicity against human MCF7 cells assessed as growth inhibition at 10 uM after 48 hrs by sulphorhodamine B assay; assay type: functional; settings: MCF7, 48 h, read-out: GI; procedure, shortened: as §1
MDA-MB-435 = assay: Cytotoxicity against human MDA-MB-435 cells assessed as growth inhibition at 10 uM after 48 hrs by sulphorhodamine B assay; assay type: functional; settings: MDA-MB-435, 48 h, read-out: GI; procedure, shortened: as §1
HCT-15 = assay: Cytotoxicity against human HCT15 cells assessed as growth inhibition at 10 uM after 48 hrs by sulphorhodamine B assay; assay type: functional; settings: HCT-15, 48 h, read-out: GI; procedure, shortened: as §1
HCT-116 = assay: Cytotoxicity against human HCT116 cells assessed as growth inhibition at 10 uM after 48 hrs by sulphorhodamine B assay; assay type: functional; settings: HCT-116, 48 h, read-out: GI; procedure, shortened: as §1

With `CC1CCCc2c1nc1[nH]c(=S)nc(N)c1c2-c1ccc(Cl)cc1` (configuration not stated) the inhibition of growth at 10 µM (HOP-92) was under 10%, the inhibition of growth at 10 µM (NCI-H23) was 10.1% and the inhibition of growth at 10 µM [1] was 14.5%. The inhibition of growth at 10 µM (A549) was under 10%, the IC50 [2] was 0.151 µg/mL (≈ 0.423 µM) and the Activity [3] was “Active”. For the same molecule, the inhibition of growth at 10 µM (NCI/ADR-RES) was under 10%, the inhibition of growth at 10 µM (SNB-75) was 10.2% and the inhibition of growth at 10 µM (U-251) was under 10%. For the same molecule, the inhibition of growth at 10 µM (SNB-19) was 10%, the inhibition of growth at 10 µM (SF-295) was under 10% and the inhibition of growth at 10 µM (DU-145) was under 10%. It also gave an inhibition of growth at 10 µM (SF-268) of 18.8%, an inhibition of growth at 10 µM (PC-3) of 56.7% and an inhibition of growth at 10 µM (UACC-62) of 15.8%. It also gave an inhibition of growth at 10 µM (SK-MEL-2) of 11.4%, an inhibition of growth at 10 µM (SK-MEL-5) of 10.3% and an inhibition of growth at 10 µM (M14) of under 10%. It also gave an inhibition of growth at 10 µM (LOX IMVI) of under 10%, an inhibition of growth at 10 µM (UO-31) of under 10% and an inhibition of growth at 10 µM (CAKI-1) of 31.3%. It also gave an inhibition of growth at 10 µM (RXF 393) of under 10%, an inhibition of growth at 10 µM (ACHN) of under 10% and an inhibition of growth at 10 µM (SR) of 25.8%. For the same molecule, the inhibition of growth at 10 µM (A498) was 11.5%, the inhibition of growth at 10 µM (RPMI-8226) was 37% and the inhibition of growth at 10 µM (MOLT-4) was 26.2%. For the same molecule, the inhibition of growth at 10 µM (K562) was 15%, the inhibition of growth at 10 µM (HL-60(TB)) was 10% and the inhibition of growth at 10 µM (SK-OV-3) was under 10%. For the same molecule, the inhibition of growth at 10 µM (CCRF-CEM) was 28.8%, the inhibition of growth at 10 µM (OVCAR-5) was under 10% and the inhibition of growth at 10 µM (OVCAR-4) was under 10%. It also gave an inhibition of growth at 10 µM (IGROV-1) of 10%, an inhibition of growth at 10 µM (T47D) of 15.2% and an inhibition of growth at 10 µM (Hs-578T) of under 10%. The inhibition of growth at 10 µM (NCI-H522) was 10%, the inhibition of growth at 10 µM (HT-29) was under 10% and the inhibition of growth at 10 µM (MCF7) was 10.4%. For the same molecule, the inhibition of growth at 10 µM (MDA-MB-435) was under 10%, the inhibition of growth at 10 µM (HCT-15) was 14.3% and the inhibition of growth at 10 µM (HCT-116) was 10.5%.
